Source: ChEMBL document CHEMBL3272191, “Aporphines. 14 Dopaminergic and antinociceptive activity of aporphine derivatives. Synthesis of 10-hydroxyaporphines and 10-hydroxy-N-n-propylnoraporphine” (1976)
Active and inactive are the calls of the source.

Legend:
Rattus norvegicus [1] = experiment: Central dopaminergic activity in 6-OH-DA-lesioned specific pathogen-free Sprague-Dawley rat assessed as induction of rotational behavior measured as total time at 5 mg/kg, ip; format: functional; details: route intraperitoneal
Procedure, shortened: (§1)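 Drugs were given ip, mostly to one group of four rats, with an extra group of four in some runs. Doses were 3 days or more apart over several months. Read-outs were total turning time (min), peak activity, overall mean activity and total activity, given as means ± SEM.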

Rattus norvegicus [2] = experiment: Central dopaminergic activity in 6-OH-DA-lesioned specific pathogen-free Sprague-Dawley rat assessed as induction of rotational behavior measured as total time at 1 mg/kg, ip; format: functional; details: route intraperitoneal; procedure, shortened: as §1
Rattus norvegicus [3] = experiment: Central dopaminergic activity in 6-OH-DA-lesioned specific pathogen-free Sprague-Dawley rat assessed as induction of rotational behavior measured as total time at 0.25 mg/kg, ip; format: functional; details: route intraperitoneal; procedure, shortened: as §1
Rattus norvegicus [4] = experiment: Central dopaminergic activity in 6-OH-DA-lesioned ip dosed specific pathogen-free Sprague-Dawley rat assessed as induction of rotational behavior; format: functional, organism-based; procedure, shortened: as §1
Rattus norvegicus [5] = experiment: Central dopaminergic activity in 6-OH-DA-lesioned specific pathogen-free Sprague-Dawley rat assessed as induction of rotational behavior measured as total time at 0.01 mg/kg, ip; format: functional; details: route intraperitoneal; procedure, shortened: as §1
Rattus norvegicus [6] = experiment: Central dopaminergic activity in 6-OH-DA-lesioned specific pathogen-free Sprague-Dawley rat assessed as induction of rotational behavior measured as total time at 0.1 mg/kg, ip; format: functional; details: route intraperitoneal; procedure, shortened: as §1
Rattus norvegicus [7] = experiment: Central dopaminergic activity in 6-OH-DA-lesioned specific pathogen-free Sprague-Dawley rat assessed as induction of rotational behavior measured as total time at 0.05 mg/kg, ip; format: functional; details: route intraperitoneal; procedure, shortened: as §1
Mus musculus [8] = experiment: Antinociceptive activity in naloxone hydrochloride-pretreated albino CD-1 mouse at 0.1 to 10 mg/kg, ip after 60 mins by tail-flick method; format: functional, organism-based
Mus musculus [9] = experiment: Antinociceptive activity in albino CD-1 mouse at 0.1 to 10 mg/kg, ip after 60 mins by tail-flick method; format: functional, organism-based
Procedure, shortened: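 Male albino CD-1 mice (18–24 g) were used in groups of ten. Compounds were suspended in 0.5% methylcellulose and given ip. Light was focused on the ventral tail and set for a 2–4 s baseline flick; mice outside that range were excluded. The control was the mean of two readings 30 min apart. Latencies were read every 30 min for 2 h, with a 10 s cutoff. Read-out was %MPE = [(Tr − Tc)/(10 − Tc)] × 100, taken at time of peak effect.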

Rattus norvegicus [10] = experiment: Central dopaminergic activity in 6-OH-DA-lesioned specific pathogen-free Sprague-Dawley rat assessed as induction of rotational behavior measured as total time at 0.5 mg/kg, ip; format: functional; details: route intraperitoneal; procedure, shortened: as §1
Rattus norvegicus [11] = experiment: Central dopaminergic activity in 6-OH-DA-lesioned specific pathogen-free Sprague-Dawley rat assessed as induction of rotational behavior measured as total time at 2.5 mg/kg, ip; format: functional; details: route intraperitoneal; procedure, shortened: as §1
Rattus norvegicus [12] = experiment: Central dopaminergic activity in 6-OH-DA-lesioned specific pathogen-free Sprague-Dawley rat assessed as induction of rotational behavior measured as total time at 25 mg/kg, ip; format: functional; details: route intraperitoneal
Procedure, shortened: (§2)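 Rotational behavior in unilaterally 6-OHDA-lesioned rats, ascending DA pathway. Drug given ip, mostly to one group of four rats, plus a second group of four for some doses. Injections at least 3 days apart over several months. Reported as mean total turning time (min), peak, overall and total activity, means ± SEM.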

Rattus norvegicus [13] = experiment: Central dopaminergic activity in 6-OH-DA-lesioned specific pathogen-free Sprague-Dawley rat assessed as induction of rotational behavior measured as total time at 15 mg/kg, ip; format: functional; details: route intraperitoneal; procedure, shortened: as §2
Mus musculus [14] = experiment: Antinociceptive activity in albino CD-1 mouse at 1 to 10 mg/kg, ip up to 2 hrs by tail-flick method; format: functional, organism-based
Procedure, shortened: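 Male albino CD-1 mice (18–24 g), ten per group, dosed ip as suspension in 0.5% methylcellulose. Radiant light on ventral tail, adjusted for baseline 2–4 sec; animals outside excluded. Two control latencies 30 min apart averaged; post-dose latencies every 30 min over 2 hr, 10-sec cutoff. %MPE = [(Tr − Tc)/(10 − Tc)] × 100, read at peak-effect time.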

Rattus norvegicus [15] = experiment: Central dopaminergic activity in 6-OH-DA-lesioned specific pathogen-free Sprague-Dawley rat assessed as induction of rotational behavior measured as total time at 0.025 mg/kg, ip; format: functional; details: route intraperitoneal; procedure, shortened: as §1
Rattus norvegicus [16] = experiment: Central dopaminergic activity in 6-OH-DA-lesioned specific pathogen-free Sprague-Dawley rat assessed as induction of rotational behavior measured as total time at 2 mg/kg, ip; format: functional; details: route intraperitoneal; procedure, shortened: as §1
Rattus norvegicus [17] = experiment: Central dopaminergic activity in 6-OH-DA-lesioned specific pathogen-free Sprague-Dawley rat assessed as induction of rotational behavior measured as total time at 0.005 mg/kg, ip; format: functional; details: route intraperitoneal; procedure, shortened: as §1
Mus musculus [18] = experiment: Antinociceptive activity in albino CD-1 mouse at 0.1 to 10 mg/kg, ip after 10 mins by tail-flick method; format: functional, organism-based
Mus musculus [19] = experiment: Antinociceptive activity in naloxone hydrochloride-pretreated albino CD-1 mouse at 0.1 to 10 mg/kg, ip after 10 mins by tail-flick method; format: functional, organism-based

Row | SMILES | Time (Rattus norvegicus [2]) | Activity (Rattus norvegicus [4]) | Time (Rattus norvegicus [5]) | Time (Rattus norvegicus [7]) | Activity (Mus musculus [8]) | Activity (Mus musculus [9]) | also measured
1 | COc1ccc2c(c1O)-c1cccc3c1[C@@H](C2)N(C)CC3 [APOCIDEINE] | 40 min |  |  |  |  |  | Time (Rattus norvegicus [1]): 200 min
2 | CCCN1CCc2cccc3c2C1Cc1cccc(O)c1-3 (racemic) | 725 min | Active | 0 min | 195 min |  |  | Time (Rattus norvegicus [3]): 580 min; Time (Rattus norvegicus [6]): 200 min
3 | CN1CC[C@]23c4c5ccc(O)c4O[C@H]2[C@@H](O)C=C[C@H]3[C@H]1C5 |  |  |  |  | inactive | Active | 
4 | CCCN1CCc2cccc3c2C1Cc1ccc(O)cc1-3 (racemic) | 177 min | Active |  |  | Active | Active | Time (Rattus norvegicus [3]): 0 min; Time (Rattus norvegicus [10]): 105 min; Time (Rattus norvegicus [11]): 174 min
5 | N[C@@H](Cc1ccc(O)c(O)c1)C(=O)O [LEVODOPA] |  |  |  |  |  |  | Time (Rattus norvegicus [1]): 35 min; Time (Rattus norvegicus [12]): 127 min; Time (Rattus norvegicus [13]): 90 min; Activity (Mus musculus [14]): inactive
6 | CN1CCc2cccc3c2[C@H]1Cc1ccc(O)c(O)c1-3 [APOMORPHINE] | 153 min | Active | 33 min | 63 min | Active | inactive | Time (Rattus norvegicus [15]): 55 min; Time (Rattus norvegicus [10]): 144 min; Time (Rattus norvegicus [16]): 238 min
7 | CCCN1CCc2cccc3c2[C@H]1Cc1ccc(O)c(O)c1-3 (racemic) [R-N-PROPYLNORAPOMORPHINE] |  | Active | 200 min | 305 min |  |  | Time (Rattus norvegicus [15]): 185 min; Time (Rattus norvegicus [17]): 205 min; Activity (Mus musculus [18]): Active; Time (Rattus norvegicus [6]): 360 min; Activity (Mus musculus [19]): Active
